From ChEMBL document CHEMBL1146825, “Triaryl methane derivatives as antiproliferative agents” (Bioorg Med Chem Lett, 2004) come the findings set out here.

Assay [1] relates to NIH3T3. Briefly: Mitogen-induced cell proliferation assay to evaluate the antiproliferative effect in NIH 3T3 cells. Format: functional, cell-based. Particulars: Mus musculus. The method, boiled down: (§1)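 NIH 3T3 mouse fibroblasts given a mitogenic stimulus (e.g. PDGF or bFGF) for 10 h, then [3H]thymidine added. Cultured a further 21 h at 37 C, 5% CO2, then washed four times with DME. Acid-precipitable radioactivity extracted with cold 10% TCA, neutralized with 0.3 N NaOH, and counted by scintillation.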

Assay [2] concerns NIH3T3. Briefly: Percent inhibition at 10 uM determined against mouse NIH 3T3 cells. Format: functional. In a few lines: as §1
Assay [3] relates to NCI-H460. The assay can be described thus: Effect of 50 uM compound on NCI-H460 non-small cell lung cancer cells cycle progression in S phase by flow cytometry. Format: functional, Homo sapiens. In a few lines:
(§2)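 NCI-H460 cells serum-starved 56 h, then released into complete medium containing compound (25 or 50 uM) or 0.1% DMSO vehicle for 16 h. Harvested, washed in cold PBS, fixed in 70% ethanol at 4 C for at least 4 h. Treated with ribonuclease and propidium iodide 30 min at 37 C. DNA content read by flow cytometry; percent of cells in G0-G1, S and G2-M.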
For orientation: Flow cytometry measures light scatter and fluorescence of single cells or particles in a stream.

The subject of assay [4] is NCI-H460. The assay can be described thus: Effect of 25 uM compound on NCI-H460 non-small cell lung cancer cells cycle progression in S phase by flow cytometry. Format: functional, Homo sapiens. The method, boiled down:
as §2

In assay [5] the test system is NCI-H460. Briefly: Effect of 50 uM compound on NCI-H460 non-small cell lung cancer cells cycle progression in G2-M phase by flow cytometry. Format: functional, Homo sapiens. The method, boiled down:
as §2

The test system of assay [6] is NCI-H460. The assay can be described thus: Effect of 50 uM compound on NCI-H460 non-small cell lung cancer cells cycle progression in G0G1 phase by flow cytometry. Format: functional, Homo sapiens. The method, boiled down: as §2
Assay [7] concerns NCI-H460. Briefly: Effect of 25 uM compound on NCI-H460 non-small cell lung cancer cells cycle progression in G0G1 phase by flow cytometry. Format: functional, Homo sapiens. In a few lines:
as §2

Assay [8] relates to NCI-H460. The assay can be described thus: Effect of 25 uM compound on NCI-H460 non-small cell lung cancer cells cycle progression in G2M phase by flow cytometry. Format: functional, Homo sapiens. In a few lines: as §2

`OC(c1ccccc1)(c1ccccc1)c1ccccc1Cl` registered an IC50 in the assay on NIH3T3 [1] of 2.1 µM.
Same read-out and setting: the same measure for `OC(c1ccccc1)(c1ccc(Br)cc1)c1ccc(Br)cc1`: 0.5 µM; for `OC(c1ccccc1)(c1ccccc1)C1CCCCC1`: 9.5 µM; for `N#CC(c1ccccc1)(c1ccccc1)C1CCCCC1`: 0.9 µM.
On to `CCOC(=O)C(c1ccccc1)(c1ccccc1)N1CCCCC1`, for which the IC50 in the assay on NIH3T3 [1] was determined as 2.2 µM.
In the case of `CCOC(c1ccccc1)(c1ccccc1)c1ccc(-c2ccccc2)cc1`, 10 µM produced 99% inhibition in the assay with NIH3T3 [2]. The same compound gave a concentration for half-maximal inhibition (IC50) in the assay on NIH3T3 [1] of 2.2 µM.
The compound `OC(Cc1ccccc1)(c1ccccc1)c1ccccc1` displayed an inhibition at 10 µM with NIH3T3 [2] of 98%. The Cell with NCI-H460 [3] is 25.09%; with NCI-H460 [4] it was 44.63%; with NCI-H460 [5], 5%; with NCI-H460 [6], 69.91%; in the assay with NCI-H460 [7] it was 46.8%; in the assay with NCI-H460 [8], 8.57%. In addition, in the assay on NIH3T3 [1], the IC50 amounted to 0.4 µM.
`OC(c1ccccc1)(c1ccccc1)c1ccc(Cl)cc1`: the midpoint of inhibition in the assay with NIH3T3 [1], the IC50, lay at 0.8 µM.
In the assay with NIH3T3 [1], `N#CC(c1ccccc1)(c1ccccc1)c1ccccc1Cl` registered an IC50 of 2.2 µM.
`OC(c1ccccc1)(c1ccccc1)c1cccc2ccccc12` had an IC50 in the assay with NIH3T3 [1] of 1.6 µM.
Compound `Oc1ccccc1C(O)(c1ccccc1)c1ccccc1Cl` (stereo not given) showed an inhibition at 10 µM in the assay on NIH3T3 [2] of 99%. Moreover, it took 1 µM to reach half-maximal inhibition with NIH3T3 [1] (IC50).
`Nc1ccc(C(O)(c2ccc(N)cc2)c2ccc(N)cc2)cc1` registered an IC50 in the assay with NIH3T3 [1] of 0.2 µM.
In the case of `OC(c1ccccc1)(c1ccccc1)c1ccc(C(F)(F)F)cc1`, the IC50 in the assay on NIH3T3 [1] was found to be 3.1 µM.
`O=C(O)CC(c1ccccc1)(c1ccccc1)c1ccccc1Cl` gave an IC50 in the assay with NIH3T3 [1] of 1.2 µM.
The same measure, in the same setting: the same measure for `N#CC(c1ccccc1)(c1ccccc1)c1ccc([N+](=O)[O-])cc1`: 1.7 µM; for `Cc1ccc(C(O)(c2ccc(C)cc2)c2ccc(C)cc2)cc1`: 3 µM.
In the case of `O=[N+]([O-])c1ccc(C(O)(c2ccccc2)c2ccccc2)c(Cl)c1`, in the assay with NIH3T3 [2], testing at 10 µM gave an inhibition of 94%. The half-inhibitory concentration (IC50) in the assay on NIH3T3 [1] is 0.3 µM.
`Clc1ccccc1C(c1ccccc1)c1ccccc1` [2-CHLOROPHENYL-BISPHENYLMETHANE(MAJOR)] yielded an IC50 in the assay with NIH3T3 [1] of 3.9 µM.
`OC(c1ccccc1)(c1ccccc1)c1ccccc1` [TRIPHENYLMETHANOL] had an inhibition at 10 µM in the assay with NIH3T3 [2] of 99%. This compound yielded an IC50 in the assay with NIH3T3 [1] of 2 µM.

By IC50 is commonly meant the concentration at which inhibition is half-maximal. Read a low IC50 as higher potency. The inhibition is how much of the control response was suppressed. A low value points to a response near the control.
